Assay outcomes as filed in PubChem BioAssay.
In the library only some 2.2% were active in any assay of this set; here they are far more common.
AI-2 QS modul = modulates the Vibrio harveyi AI-2 quorum sensing system. Vibrio harveyi JMH597 AI-2 luminescence/OD600 ratio, 9 h; stronger effect = lower value; strain lacks LuxN and CqsS sensors; 0 = neutral-control median. activity change, % at 7.5 µM. 0.4% of 300,000 active. AID 2094; in the data active means activity change below about -75%, passing the limit was not always enough; inconclusive means no clear call, values can overlap the other calls;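 further: luminescence divided by OD600 gain over 9 h not by final OD600 alone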
HDAC3 inh = human HDAC3 inhibition | inhibition, % at 8.3 µM | O15379 | AID 2718 | 0.15% of 320,000 active | recombinant HDAC3, fluorogenic peptide/trypsin coupled, fluorescence; in the data active means inhibition above about 26%, passing the limit was not always enough; inconclusive means no clear call, values can overlap the other calls
Target sequence (O15379 whole entry, looked up): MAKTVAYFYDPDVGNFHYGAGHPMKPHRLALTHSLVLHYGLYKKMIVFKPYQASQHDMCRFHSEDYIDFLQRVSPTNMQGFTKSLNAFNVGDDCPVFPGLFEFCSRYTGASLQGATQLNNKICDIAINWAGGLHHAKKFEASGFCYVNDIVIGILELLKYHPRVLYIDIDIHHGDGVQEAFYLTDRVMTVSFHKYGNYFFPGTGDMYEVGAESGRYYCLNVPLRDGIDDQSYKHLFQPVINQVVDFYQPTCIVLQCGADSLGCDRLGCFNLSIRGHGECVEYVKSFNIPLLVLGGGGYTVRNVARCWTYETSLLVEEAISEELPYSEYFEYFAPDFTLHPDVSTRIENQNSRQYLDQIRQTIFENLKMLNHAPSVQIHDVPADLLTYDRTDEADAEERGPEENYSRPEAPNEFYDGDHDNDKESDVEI
T cruzi inh = blocks replication of Trypanosoma cruzi; T. cruzi beta-gal in NIH3T3, luminescence, 90 h; inhibition, % (no concentration beside the values); 1.4% of 300,000 active; AID 1885;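 active means mean inhibition across valid replicates above about 55%, limit read from the data; inconclusive means mean below that limit but half or more replicates reach it; inactive means mean below it, under half of replicates reach it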;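 further: signal also drops with host cell toxicity which is not excluded here; 0% = plate median of DMSO wells and 100% = zero luminescence signal; higher percent means less beta-gal luminescence so fewer parasites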
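compound dosing = single 50 nL compound addition per well in DMSO | material = NIH/3T3 host cells with β-galactosidase reporter T. cruzi | input = 5,000 host fibroblasts per well | timing = ≥90 h infection period, 3 h prior cell attachment | read-out basis = percent inhibition of parasite-derived β-gal signal | detection = GalScreen β-gal luminescence, detergent lysis, 60 min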
Efflux pump inh = blocks antifungal efflux pumps in multiplex yeast assay; S. cerevisiae Candida pump triplex, Nile Red efflux; inhibition, % at 10 µM; 0.44% of 330,000 active; AID 485275;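 active means plate passing quality check with inhibition over a set limit, or well fluorescence over plate mean plus 4 SD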;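 further: Nile Red retained in pooled yeast measured as flow cytometry median fluorescence; 0% = buffer negative control and 100% = Enniatin B positive control; higher means more Nile Red kept so more efflux inhibition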
PolyA inhibitor = inhibitors of polyadenylation in S. cerevisiae | 0.02% of 300,000 active | activity score, % at 12 µM | S. cerevisiae SKY197-pL101 polyadenylation reporter, beta-gal luminescence; efflux-impaired pdr1/pdr3 knockout yeast; score 100 = 6 SD above DMSO;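 active means lowest replicate activity score at least 50, where 100 means six control SD above control mean; inconclusive means lowest score under 50 but half or more replicates reach 50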;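 further: yeast exposed to compound for 9 h at 30 °C; higher score means more reporter readthrough which indicates perturbed polyadenylation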
* hit, by the source's call; ? = inconclusive; nt = no result given.

SMILES | AI-2 QS modul | HDAC3 inh | T cruzi inh | Efflux pump inh | PolyA inhibitor
CCC(C)Sc1ccc(-c2nc3ccc(C)cn3c2NC2CCCCC2)cc1 (configuration not stated) | 22 | 10 | 72* | 0 | 2
CCOC(=O)N1CCC(N2CCCC(C(=O)c3ccc4cc(OC)ccc4c3)C2)CC1 (configuration not stated) | 18 | -76 | 56* | 0 | nt
O=C(CN1C(=O)c2ccccc2S1(=O)=O)Nc1ccccc1 | -1 | -7 | -11 | 0 | 13
Cc1ccccc1NC(=S)N(Cc1cccnc1)Cc1ccccc1Cl | 12 | -3 | 76* | 0 | 14
Nc1nonc1-n1nnc(C(=O)N/N=C/C=C/c2ccccc2)c1CSC1=NCCS1 | -2 | 3 | 8 | 0 | -4
CCSc1ccc([C@@H]2[C@H]3C(=O)N(CC)C(=O)[C@H]3[C@]3(C(=O)OC)CCCCN23)cc1OC | nt | 16 | nt | 0 | nt
COc1ccccc1CNC(=O)CCc1c(C)nc2cc(-c3ccccc3OC)nn2c1C | 17 | -6 | 21 | 0 | -26
O=C(O)c1cccnc1Sc1ccccc1Cl | -2 | nt | -2 | 0 | -1
S=C(Nc1ccc(Br)cc1)N1CCn2cccc2C1c1cccnc1 (configuration not stated) | 42 | nt | 79* | nt | 13
Cc1[nH]c2ccccc2c1CCN(Cc1cccnc1)C(=S)Nc1cccc(F)c1 | 4 | 7 | 58* | 0 | -1
O=C(Nc1ccc(Oc2ccc(NC(=O)Nc3ccc([N+](=O)[O-])cc3)cc2)cc1)Nc1ccc([N+](=O)[O-])cc1 | 14 | 4 | 67* | 0 | 31
CN1CCN(CCCc2c3c(cc4c2CCC4)CCC3)CC1 | 13 | -3 | 62* | 0 | 12
COc1ccc(NCc2nc3ccccc3n2CCOc2ccc(C)cc2)cc1 | 33 | nt | 39 | 0 | 17
Cc1ccccc1S(=O)(=O)Cc1ccc(C(=O)NCCN2CCN(Cc3ccccc3)CC2)o1 | 19 | 6 | 61* | 0 | 9
COc1ccccc1NC(=O)c1ccc2c(c1)C(=O)N(Cc1ccco1)C2=O | 33 | 2 | nt | 0 | nt
CC(C)NC(=S)N=Nc1c(O)[nH]c2ccc(C(C)C)cc12 | 30 | 4 | 59* | 0 | 15
COc1cccc2sc(=NC(=O)CS(=O)(=O)c3ccc(Cl)cc3)n(C)c12 | 29 | 2 | 60* | 0 | -18
O=[N+]([O-])c1cccc(COc2ncnc3cc([N+](=O)[O-])ccc23)c1 | 12 | nt | 64* | 0 | 10
Cc1ccc(S(=O)(=O)Nc2ccc(C(OC(=O)c3ccccc3[N+](=O)[O-])(C(F)(F)F)C(F)(F)F)cc2)cc1 | 40 | 31* | 19 | 0 | 11
C=CCc1cccc(CNc2cnc3ccccc3c2)c1O | -77* | 2 | 3 | 0 | -21
C=CCN1C(=O)C(CC(=O)Nc2ccc(OCCC)cc2)N(CCCN2CCN(Cc3ccccc3)CC2)C1=S (configuration not stated) | 9 | 4 | 67* | 1 | 6
CC(=O)N1CCc2cc(S(=O)(=O)CCC(=O)Nc3ccc(Cl)cc3F)ccc21 | 0 | -4 | 2 | 0 | -3
CCOC(=O)N1CCN(CC(=O)Nc2cc(OCC)ccc2OCC)CC1 | nt | 0 | nt | 0 | nt
COc1cc(C(=O)N2CCN(c3cccc(C)c3C)CC2)cc(OC)c1OC | 0 | -5 | -18 | 0 | 15
CCCOc1ccc(CCC(=O)N/N=C/c2ccc([N+](=O)[O-])o2)cc1 | -224* | 3 | 52 | 0 | -13
SMILES | AI-2 QS modul | HDAC3 inh | T cruzi inh | Efflux pump inh | PolyA inhibitor
CCCS(=O)(=O)N1CCc2ccc(NC(=O)C3CCCO3)cc2C1 (configuration not stated) | 12 | -10 | 7 | 0 | -5
Cc1c(CCOC(=O)C23CC4CC(CC(C4)C2)C3)sc[n+]1Cc1ccccc1 | 13 | -6 | 1 | 0 | -7
CC(C)(C)C(O)CN1CCCC1 (configuration not stated) | 12 | 0 | 5 | 0 | -3
CC(C)CN(C(=O)CSc1nn(-c2ccc(Cl)cc2)c(=S)s1)C1CCS(=O)(=O)C1 (configuration not stated) | 30 | -2 | 7 | 0 | 3
COc1cc2c(cc1OC)C(COc1ccc([N+](=O)[O-])cc1)NCC2 (configuration not stated) | 10 | -1 | 9 | 0 | 0
Cc1ccc(-c2c(CC(=O)O)c(C)nc3sc4c(c23)CCCC4)cc1 | 10 | 3 | -14 | 0 | -8
COc1cccc(-c2nnc(NC(C)=O)o2)c1 | 16 | 2 | -8 | 0 | -19
CCOCCCNC(=S)NCCNc1nc2c(C)cccc2cc1C#N | 2 | -12 | 55* | 0 | -17
COc1cc2c(cc1OC)C(c1ccc(Br)cc1)NCC2 (configuration not stated) | 5 | -2 | 57* | 0 | 3
O=C(c1cc(-c2ccncc2)nc2ccccc12)N1CCN(c2ccccn2)CC1 | -3 | 4 | 60* | 0 | 22
COc1cccc(O)c1CN1CCC(n2nccc2NC(=O)c2ccc3c(c2)OCO3)CC1 | 16 | -1 | 9 | -1 | 12
CC(CNC(=O)CCC(=O)N1CCOc2ccccc21)c1ccccc1 (configuration not stated) | 14 | -7 | -4 | 0 | -20
Cc1cccc(N(C)S(=O)(=O)c2ccc3c(c2)C(C)(C)C(=O)N3C)c1 | 19 | -3 | -4 | 0 | 6
Cc1ccc2nc(NC(=O)C3CCN(S(=O)(=O)c4cc([N+](=O)[O-])ccc4Cl)CC3)sc2c1 | 11 | 0 | 67* | 1 | 1
Cc1ccc(C(=O)NC(=S)Nc2ccc(CN3CCCCC3)cc2)c(C)c1 | 20 | 5 | 60* | -1 | -10
Cc1ccc(S(=O)(=O)Nc2cccnc2Oc2ccc(Cl)cc2)cc1 | 19 | 5 | -1 | 0 | -2
CCn1nc(C)c(CN2CCCC(CO)(Cc3cccc(Cl)c3)C2)c1C (configuration not stated) | 15 | -5 | 55* | 0 | 0
S=C(NCc1ccccc1)Nc1cccc(Cl)c1 | -78* | -2 | 9 | 0 | 25
COc1ccccc1NC(=S)N(Cc1ccc(C)cc1)Cc1cccnc1 | 12 | 4 | 17 | 0 | -9
CN(C)c1ccc(C(=O)C(=O)c2ccccc2)cc1 | 30 | 6 | -9 | 0 | 12
CCOC(=O)C1=C(c2ccccc2)N=c2s/c(=C\c3cc(OC)c(OC)c(OC)c3)c(=O)n2C1c1cccs1 (configuration not stated) | 36 | -2 | 63* | 0 | 6
CSc1cccc(NC(=S)N(Cc2ccc(C)cc2)Cc2ccccn2)c1 | 15 | 8 | 55* | 0 | 11
O=C(N/N=C/c1ccc([N+](=O)[O-])o1)c1cn(-c2ccccc2)nc1-c1ccccc1 | 39 | -2 | 60* | 0 | -7
